Test results taken from ChEMBL document CHEMBL2176929, “Hepatoprotective iridoid glycosides from the roots of Rehmannia glutinosa” (J Nat Prod, 2012).

Legend:
[1] = Hepatoprotective activity in human HL7702 cells assessed as inhibition of D-galactosamine-induced cell damage at 10 uM preincubated for 1 hr prior to D-galactosamine challenge measured after 24 hrs by MTT assay relative to untreated control; assay type: functional; settings: L02
In short: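 HL-7702 cells, 2 × 10^4 per well in RPMI 1640 with 10% FCS and penicillin/streptomycin, precultured 24 h at 37 °C in 5% CO2. Pretreated 1 h with samples (10 μM) or bicyclol (10 μM, positive control) in fresh medium, then given 25 mM D-galactosamine for 24 h. Medium removed, 0.5 mg/mL MTT for 4 h, formazan dissolved in DMSO, OD read at 492 nm. Inhibition (%) calculated by formula. Mean ± SD, n = 3 (normal/control n = 6).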

L02 = assay: Hepatoprotective activity in D-galactosamine-treated human HL7702 cells assessed as survival rate at 10 uM preincubated for 1 hr prior to D-galactosamine challenge measured after 24 hrs by MTT assay relative to normal cell; assay type: functional; settings: read-out: Survival
In short: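 HL-7702 cells, 2 × 10^4 per well in RPMI 1640 with 10% fetal calf serum, penicillin and streptomycin, precultured 24 h at 37 °C, 5% CO2. Test samples added in fresh medium for 1 h, then 25 mM D-galactosamine for 24 h. MTT 0.5 mg/mL, 4 h; formazan dissolved in DMSO, OD at 492 nm. Bicyclol 10 μM positive control; means ± SD, n = 3.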

A2780 = assay: Cytotoxicity against human A2780 cells after 4 days by MTT assay; assay type: functional, cell-based; settings: A2780, 96 h
A549 = assay: Cytotoxicity against human A549 cells after 4 days by MTT assay; assay type: functional, cell-based; settings: A549, 96 h
BGC-823 = assay: Cytotoxicity against human BGC823 cells after 4 days by MTT assay; assay type: functional, cell-based; settings: BGC-823, 96 h
Bel-7402 = assay: Cytotoxicity against human Bel7402 cells after 4 days by MTT assay; assay type: functional, cell-based; settings: Bel-7402, 96 h
HCT-8 = assay: Cytotoxicity against human HCT8 cells after 4 days by MTT assay; assay type: functional, cell-based; settings: HCT-8, 96 h

Compound	inhibition at 10 µM [1] [%]	viability at 10 µM (L02) [%]	IC50 (A2780) [µM]	IC50 (A549) [µM]	IC50 (BGC-823) [µM]	IC50 (Bel-7402) [µM]	IC50 (HCT-8) [µM]
COC(=O)c1cc(OC)c2c(c1-c1c(CO)cc(OC)c3c1OCO3)OCO2 [BICYCLOL]	16.7	63.6	–	–	–	–	–
C[C@]1(O)C[C@@H](OC(=O)/C=C/c2ccccc2)[C@@H]2C=CO[C@@H](O[C@@H]3O[C@H](CO)[C@@H](O)[C@H](O)[C@H]3O)[C@@H]21 [REHMAGLUTOSIDE A]	–	–	> 10	> 10	> 10	> 10	> 10
COc1cc(C(=O)O[C@@H]2C[C@](C)(O)[C@H]3[C@H](O[C@@H]4O[C@H](CO)[C@@H](O)[C@H](O)[C@H]4O)OC=C[C@H]32)ccc1O[C@@H]1O[C@H](CO)[C@@H](O)[C@H](O)[C@H]1O [REHMAGLUTOSIDE B]	–	–	> 10	> 10	> 10	> 10	> 10
COc1cc(C(=O)O[C@@H]2C[C@](C)(O)[C@H]3[C@H](O[C@@H]4O[C@H](CO)[C@@H](O)[C@H](O)[C@H]4O)OC=C[C@H]32)cc(OC)c1O[C@@H]1O[C@@H](C)[C@H](O)[C@@H](O)[C@H]1O [REHMAGLUTOSIDE C]	33.6	71	> 10	> 10	> 10	> 10	> 10
C[C@]1(O)C[C@@H](OC(=O)CCc2cc(O)ccn2)[C@@H]2C=CO[C@@H](O[C@@H]3O[C@H](CO)[C@@H](O)[C@H](O)[C@H]3O)[C@@H]21 [REHMAGLUTOSIDE D]	–	–	> 10	> 10	> 10	> 10	> 10
COc1cc([C@@H]2Oc3c(O)cc(/C=C/C(=O)O[C@@H]4C[C@](C)(O)[C@H]5[C@H](O[C@@H]6O[C@H](CO)[C@@H](O)[C@H](O)[C@H]6O)OC=C[C@H]54)cc3[C@H]2CO)ccc1O [REHMAGLUTOSIDE E]	–	–	> 10	> 10	> 10	> 10	> 10
CC(/C=C/[C@@]1(O)C(C)(C)CCC[C@@]1(C)O)=C\C(=O)O[C@@H]1C[C@](C)(O)[C@H]2[C@H](O[C@@H]3O[C@H](CO)[C@@H](O)[C@H](O)[C@H]3O)OC=C[C@H]21 [REHMAGLUTOSIDE F]	–	–	> 10	> 10	> 10	> 10	> 10
CC(/C=C/[C@@]1(O)C(C)(C)C[C@H](O)C[C@@]1(C)O)=C\C(=O)O[C@@H]1C[C@](C)(O)[C@H]2[C@H](O[C@@H]3O[C@H](CO)[C@@H](O)[C@H](O)[C@H]3O)OC=C[C@H]21 [REHMAGLUTOSIDE G]	38.7	73.2	> 10	> 10	> 10	> 10	> 10
CC(/C=C/[C@@]1(O)C(C)(C)CC[C@@H](O)[C@@]1(C)O)=C\C(=O)O[C@@H]1C[C@](C)(O)[C@H]2[C@H](O[C@@H]3O[C@H](CO)[C@@H](O)[C@H](O)[C@H]3O)OC=C[C@H]21 [REHMAGLUTOSIDE H]	–	–	> 10	> 10	> 10	> 10	> 10
CC(/C=C/[C@@]1(O)C(C)(C)CCC[C@@]1(C)O[C@@H]1O[C@H](CO)[C@@H](O)[C@H](O)[C@H]1O)=C\C(=O)O[C@@H]1C[C@](C)(O)[C@H]2[C@H](O[C@@H]3O[C@H](CO)[C@@H](O)[C@H](O)[C@H]3O)OC=C[C@H]21 [REHMAGLUTOSIDE I]	28.2	68.6	> 10	> 10	> 10	> 10	> 10
C[C@]1(O)C[C@@H](O)[C@@H]2C=CO[C@@H](O[C@@H]3O[C@H](CO[C@H]4C[C@H]5[C@@H]([C@@H](O[C@@H]6O[C@H](CO)[C@@H](O)[C@H](O)[C@H]6O)O4)[C@](C)(O)C[C@@H]5O)[C@@H](O)[C@H](O)[C@H]3O)[C@@H]21 [REHMAGLUTOSIDE J]	25.2	67.3	> 10	> 10	> 10	> 10	> 10
C[C@]1(O)C[C@@H](O)[C@@H]2C=CO[C@@H](O[C@@H]3O[C@H](CO[C@@H]4C[C@H]5[C@@H]([C@@H](O[C@@H]6O[C@H](CO)[C@@H](O)[C@H](O)[C@H]6O)O4)[C@](C)(O)C[C@@H]5O)[C@@H](O)[C@H](O)[C@H]3O)[C@@H]21 [REHMAGLUTOSIDE K]	35.5	71.8	> 10	> 10	> 10	> 10	> 10
